{
  "source": "ChEMBL document CHEMBL4118256",
  "about": "“Second Generation of Mannich Base-Type Derivatives with in Vivo Activity against Trypanosoma cruzi” (J Med Chem, 2018)",
  "key": {"[1]": {"system": "Mus musculus", "experiment": "(§1) Hepatotoxicity in Balb/c mouse infected with Trypanosoma cruzi MHOM/Pe/2011/Arequipa DTU 5 trypamastigotes assessed as increase in ratio of serum AST to GOT level at 100 mg/kg, po once daily for 5 consecutive days starting from day 10 post infection measured on day 16 post infection by biochemical analysis relative to control", "assay_type": "toxicity, organism-based", "details": "in vivo"}, "[2]": {"system": "Mus musculus", "experiment": "as §1, with “day 75” for “day 10”, “day 81” for “day 16”", "assay_type": "toxicity, organism-based", "details": "in vivo"}, "[3]": {"system": "Mus musculus", "experiment": "(§2) Cardiotoxicity in Balb/c mouse infected with Trypanosoma cruzi MHOM/Pe/2011/Arequipa DTU 5 trypamastigotes assessed as change in serum LDH level at […], po once daily for 5 consecutive days starting from day 75 post infection measured on day 81 post infection by biochemical analysis relative to control", "assay_type": "toxicity, organism-based", "details": "in vivo", "procedure,_shortened": "(§3)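 Serum clinical chemistry in Arequipa-infected female BALB/c mice. Oral 20 mg·kg-1 per day for 5 days, started day 10 or day 75 pi. Samples taken at day 16 pi or day 81 pi, and on necropsy day. Markers: CK-MB and LDH (U/L), AST, ALT and alkaline phosphatase (U/L), total bilirubin. Results scored relative to infected untreated controls; uninfected reference n = 15.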"}, "[4]": {"system": "Mus musculus", "experiment": "as §1, with “127” for “16”", "assay_type": "toxicity, organism-based", "details": "in vivo"}, "[5]": {"system": "Mus musculus", "experiment": "as §1, with “serum ALT” for “serum AST”, “to GPT” for “to GOT”, “day 75” for “day 10”, “day 81” for “day 16”", "assay_type": "toxicity, organism-based", "details": "in vivo"}, "[6]": {"system": "Mus musculus", "experiment": "as §1, with “day 75” for “day 10”, “day 127” for “day 16”", "assay_type": "toxicity, organism-based", "details": "in vivo"}, "[7]": {"system": "Trypanosoma cruzi", "experiment": "(§4) Antitrypanosomal activity against Trypanosoma cruzi MHOM/Pe/2011/Arequipa DTU 5 trypamastigotes infected in Balb/c mouse assessed as reduction in Ig-G level in serum at 20 mg/kg, po pretreated once daily for 5 consecutive days starting from day 75 post infection followed by cyclophosphamide-induced immunosuppression on day 100 post infection every 4 days for a maximum of 3 doses measured on day 127 post infection by ELISA", "assay_type": "functional, organism-based", "procedure,_shortened": "(§5)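 Female BALB/c mice (8-10 weeks, 20-25 g), six per group, infected i.p. with 5 x 10^5 Arequipa bloodstream trypomastigotes. Compound was given orally once daily for 5 days from day 10 or day 75 pi, at 20 mg·kg-1 per day in 5 % DMSO/0.5 % HPMC. Anti-T. cruzi IgG in serum was measured by ELISA with Fe-SOD antigen, read as OD 490 nm.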"}, "[8]": {"system": "Mus musculus", "experiment": "(§6) Hepatotoxicity in Balb/c mouse infected with Trypanosoma cruzi MHOM/Pe/2011/Arequipa DTU 5 trypamastigotes assessed as increase in total bilirubin level at 20 mg/kg, po once daily for 5 consecutive days starting from day 75 post infection measured on day 81 post infection by biochemical analysis relative to control", "assay_type": "toxicity, organism-based", "details": "in vivo"}, "[9]": {"system": "Mus musculus", "experiment": "as §6, with “change” for “increase”, “alkaline phosphatase” for “total bilirubin”, “10” for “75”, “127” for “81”", "assay_type": "toxicity, organism-based", "details": "in vivo", "procedure,_shortened": "as §3"}, "[10]": {"system": "Trypanosoma cruzi", "experiment": "Antitrypanosomal activity against Trypanosoma cruzi MHOM/Pe/2011/Arequipa DTU 5 trypamastigotes infected in Balb/c mouse assessed as reduction in Ig-G level in serum at 20 mg/kg, po once daily for 5 consecutive days starting from day 10 post infection measured on day 100 post infection by ELISA", "assay_type": "functional, organism-based", "procedure,_shortened": "as §5"}, "[11]": {"system": "Mus musculus", "experiment": "as §6, with “Nephrotoxicity” for “Hepatotoxicity”, “decrease” for “increase”, “urea” for “total bilirubin”, “level in serum” for “level”, “10” for “75”, “127” for “81”", "assay_type": "toxicity, organism-based", "set-up": "scale not given: the % may be the effect or the level left", "details": "in vivo"}, "[12]": {"system": "Trypanosoma cruzi", "experiment": "Antitrypanosomal activity against Trypanosoma cruzi MHOM/Pe/2011/Arequipa DTU 5 trypamastigotes infected in Balb/c mouse assessed as reduction in splenomegaly at 20 mg/kg, po once daily for 5 consecutive days starting from day 10 post infection measured on day 127 post infection relative to control", "assay_type": "functional, organism-based"}, "[13]": {"system": "Trypanosoma cruzi", "experiment": "as §4, with “parasitaemia reactivation” for “Ig-G level”, “muscle tissue” for “serum”, “10” for “75”, “PCR method” for “ELISA”", "assay_type": "functional", "set-up": "scale not given: the % may be the effect or the level left"}, "[14]": {"system": "Mus musculus", "experiment": "as §6, with “alkaline phosphatase” for “total bilirubin”", "assay_type": "toxicity, organism-based", "details": "in vivo"}, "[15]": {"system": "Mus musculus", "experiment": "as §6, with “10” for “75”, “16” for “81”", "assay_type": "toxicity, organism-based", "details": "in vivo"}, "[16]": {"system": "Trypanosoma cruzi", "experiment": "as §4, with “parasitaemia reactivation” for “Ig-G level”, “bone marrow tissue” for “serum”, “10” for “75”, “PCR method” for “ELISA”", "assay_type": "functional", "set-up": "scale not given: the % may be the effect or the level left", "procedure,_shortened": "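Necropsy on day 127 pi after oral treatment and cyclophosphamide immunosuppression. Tissue DNA was amplified by PCR targeting the ~300 bp T. cruzi SOD gene, 200 nM each primer, 30 cycles with 55.5 °C annealing. Products run on 2 % agarose; positive organs counted out of six mice.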"}, "[17]": {"system": "Mus musculus", "experiment": "as §1, with “20” for “100”, “75” for “10”, “81” for “16”", "assay_type": "toxicity, organism-based", "details": "in vivo"}, "[18]": {"system": "Mus musculus", "experiment": "as §6, with “Nephrotoxicity” for “Hepatotoxicity”, “decrease” for “increase”, “urea” for “total bilirubin”, “level in serum” for “level”, “127” for “81”", "assay_type": "toxicity, organism-based", "set-up": "scale not given: the % may be the effect or the level left", "details": "in vivo"}, "[19]": {"system": "Mus musculus", "experiment": "as §6, with “Nephrotoxicity” for “Hepatotoxicity”, “decrease” for “increase”, “urea” for “total bilirubin”, “level in serum” for “level”", "assay_type": "toxicity, organism-based", "set-up": "scale not given: the % may be the effect or the level left", "details": "in vivo"}, "[20]": {"system": "Trypanosoma cruzi", "experiment": "Antitrypanosomal activity against Trypanosoma cruzi MHOM/Pe/2011/Arequipa DTU 5 trypamastigotes infected in Balb/c mouse assessed as reduction in splenomegaly at 20 mg/kg, po once daily for 5 consecutive days starting from day 75 post infection measured on day 127 post infection relative to control", "assay_type": "functional, organism-based"}, "[21]": {"system": "Mus musculus", "experiment": "as §1, with “20” for “100”", "assay_type": "toxicity, organism-based", "details": "in vivo"}, "[22]": {"system": "Mus musculus", "experiment": "as §1, with “Nephrotoxicity” for “Hepatotoxicity”, “urea level in” for “ratio of”, “serum” for “serum AST to GOT level”, “127” for “16”", "assay_type": "toxicity, organism-based", "details": "in vivo"}, "[23]": {"system": "Mus musculus", "experiment": "as §6, with “Nephrotoxicity in” for “Hepatotoxicity in”, “in urea” for “in total bilirubin”, “level in serum” for “level”, “at […]” for “at 20”, “day 127” for “day 81”", "assay_type": "toxicity, organism-based", "details": "in vivo"}, "[24]": {"system": "Mus musculus", "experiment": "as §6, with “Nephrotoxicity in” for “Hepatotoxicity in”, “in uric acid” for “in total bilirubin”, “level in serum” for “level”, “at […]” for “at 20”", "assay_type": "toxicity, organism-based", "details": "in vivo"}, "[25]": {"system": "Trypanosoma cruzi", "experiment": "Antitrypanosomal activity against Trypanosoma cruzi MHOM/Pe/2011/Arequipa DTU 5 trypamastigotes infected in Balb/c mouse assessed as parasitaemia reactivation at 100 mg/kg, po pretreated once daily for 5 consecutive days starting from day 10 post infection followed by cyclophosphamide-induced immunosuppression on day 100 post infection every 4 days for a maximum of 3 doses measured up to 1 week post immunosuppression by Neubauer chamber method", "assay_type": "functional"}, "[26]": {"system": "Mus musculus", "experiment": "as §1, with “Cardiotoxicity” for “Hepatotoxicity”, “decrease” for “increase”, “creatine kinase in muscle” for “serum AST”, “brain” for “GOT level”, “[…],” for “100 mg/kg,”", "assay_type": "toxicity, organism-based", "set-up": "scale not given: the % may be the effect or the level left", "details": "in vivo", "procedure,_shortened": "as §3"}, "[27]": {"system": "Mus musculus", "experiment": "as §2, with “Hepatotoxicity” for “Cardiotoxicity”, “alkaline phosphatase” for “serum LDH”", "assay_type": "toxicity, organism-based", "details": "in vivo", "procedure,_shortened": "as §3"}},
  "note": "Activity calls are given as the source filed them. The calls are words filed in the database; no cut-off is given here.",
  "data": [
    {"compound": "COc1ccc(C(=O)CCN2CCN(c3ccc([N+](=O)[O-])cc3)CC2)cc1", "values": [
      {"measurement": "Activity", "setting": "[1]", "value": "> 40", "unit": "%"},
      {"measurement": "Activity", "setting": "[2]", "value": "<= 30%"},
      {"measurement": "Activity", "setting": "[3]", "value": "< 10", "unit": "%"},
      {"measurement": "Activity", "setting": "[4]", "value": "<= 30%"},
      {"measurement": "Activity", "setting": "[5]", "value": "<= 30%"},
      {"measurement": "Activity", "setting": "[6]", "value": "<= 20%"}
    ]},
    {"compound": "O=C(Cn1ccnc1[N+](=O)[O-])NCc1ccccc1", "note": "[BENZNIDAZOLE]", "values": [
      {"measurement": "Activity", "setting": "[7]", "value": "Active"},
      {"measurement": "Activity", "setting": "[8]", "value": "<= 30%"},
      {"measurement": "Activity", "setting": "[9]", "value": "< 10", "unit": "%"},
      {"measurement": "Activity", "setting": "[10]", "value": "Active"},
      {"measurement": "Activity", "setting": "[11]", "value": "<= 30%"},
      {"measurement": "Activity", "setting": "[12]", "value": "Active"},
      {"measurement": "Activity", "setting": "[13]", "value": 33, "unit": "%"},
      {"measurement": "Activity", "setting": "[14]", "value": "> 40", "unit": "%"},
      {"measurement": "Activity", "setting": "[15]", "value": "<= 20%"},
      {"measurement": "Activity", "setting": "[16]", "value": 33, "unit": "%"},
      {"measurement": "Activity", "setting": "[17]", "value": "<= 20%"},
      {"measurement": "Activity", "setting": "[18]", "value": "<= 30%"},
      {"measurement": "Activity", "setting": "[19]", "value": "<= 30%"},
      {"measurement": "Activity", "setting": "[20]", "value": "Active"},
      {"measurement": "Activity", "setting": "[21]", "value": "> 40", "unit": "%"}
    ]},
    {"compound": "COc1ccc(C(=O)CCN2CCN(c3ccc(F)cc3)CC2)cc1", "values": [
      {"measurement": "Activity", "setting": "[22]", "value": "<= 10%"},
      {"measurement": "Activity", "setting": "[23]", "value": "<= 10%"},
      {"measurement": "Activity", "setting": "[24]", "value": "<= 10%"}
    ]},
    {"compound": "COc1ccc(C(=O)CCN2CCN(c3ccc(Cl)cc3)CC2)cc1", "values": [
      {"measurement": "Activity", "setting": "[25]", "value": 12, "unit": "%"},
      {"measurement": "Activity", "setting": "[26]", "value": "<= 20%"},
      {"measurement": "Activity", "setting": "[27]", "value": "< 10", "unit": "%"}
    ]}
  ]
}
